From article PMC7340344 (Journal of medicinal chemistry, 2020)
Structures can show the parent of a compound that is named as a salt.

Assays:
PCAF = PCAF (Homo sapiens, UniProt Q92831); test: Inhibition of PCAF; type: biochemical
Myst3 = Myst3 (Homo sapiens, UniProt Q92794); test: Inhibition of Myst3; type: biochemical
Kasumi-1 leukemia cells = test: Western blot of cellular histone acetylation; type: cell-based; settings: Kasumi-1 cells, 12h, 5 and 10 μM
Outline: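 Kasumi-1 cells (10^6/well) were exposed to test compound at 0, 5 and 10 μM for 12 h. Total histones were extracted by kit, and 2 μg per lane were separated by SDS-PAGE and transferred to PVDF. Blots were probed with antibodies to H3K9Ac, H3K18Ac, H3K27Ac and total H3, then with an anti-rabbit IgG secondary.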

p300 HAT = target: T1, p300 HAT (Homo sapiens, UniProt Q09472); test: Steady-state enzyme kinetics, mode of inhibition; type: biochemical
T1 sequence (Q09472 1195-1673): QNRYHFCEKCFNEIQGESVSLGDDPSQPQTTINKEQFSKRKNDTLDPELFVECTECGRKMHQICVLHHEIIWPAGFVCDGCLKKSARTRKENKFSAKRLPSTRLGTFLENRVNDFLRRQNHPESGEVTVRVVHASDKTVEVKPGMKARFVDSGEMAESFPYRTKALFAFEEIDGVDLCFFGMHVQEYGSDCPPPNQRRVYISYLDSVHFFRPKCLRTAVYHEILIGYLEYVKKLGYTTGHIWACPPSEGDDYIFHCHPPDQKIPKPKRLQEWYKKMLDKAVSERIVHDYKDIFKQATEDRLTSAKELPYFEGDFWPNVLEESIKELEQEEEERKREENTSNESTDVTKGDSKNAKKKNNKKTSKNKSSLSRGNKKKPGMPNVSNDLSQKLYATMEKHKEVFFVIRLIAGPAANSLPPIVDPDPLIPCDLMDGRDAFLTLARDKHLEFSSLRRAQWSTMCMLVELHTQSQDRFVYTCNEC
Outline: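 Radiometric filter-binding assay with recombinant human GST-p300 HAT domain (residues 1195-1673) expressed in E. coli, at 10 nM. Enzyme was preincubated with test compound for 10 min at 25 °C in 50 mM phosphate, pH 7.0, with 0.01% Brij-35. Histone H3 (1-21) peptide and 3H-Ac-CoA/Ac-CoA started the reaction, with Ac-CoA or peptide concentration varied. After 30 min at 25 °C, formic acid stopped it; peptide was captured on P81 paper, washed with NaHCO3 and scintillation-counted.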

MCF-7 = test: Cell growth inhibition, MCF-7; type: cell-based; settings: Homo sapiens, MCF7, read-out: Antiproliferative activity EC50 (μM), MCF-7
[1] = system: ER+ breast cancer MCF-7 cells; test: RNA sequencing and gene set enrichment analysis; type: cell-based, human; settings: MCF-7, 6 μM, 48 hours, with estradiol 10 nM; p < 0.001
Outline: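 MCF-7 cells were starved for 7 days in phenol red-free DMEM with 10% charcoal-treated FBS. They were then given test compound (6 μM) or DMSO, with or without estradiol (10 nM), for 48 h. Total RNA was sequenced as stranded, rRNA-depleted libraries (HiSeq 2500, paired-end) and mapped to hg38. FPKM values were quantile-normalized and analysed by GSEA against MSigDB and the siRNA p300-knockdown signature (GSE31873, C4–2B cells).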

LSD1 = LSD1 (Homo sapiens, UniProt O60341); test: Inhibition of LSD1; type: biochemical
p300 HAT and histone H4 = target: T2, p300 HAT and histone H4 (Homo sapiens, UniProt Q09472); test: Alpha assay, binding between p300 HAT and histone H4 peptide
T2 sequence (Q09472 1287-1663 limits assumed): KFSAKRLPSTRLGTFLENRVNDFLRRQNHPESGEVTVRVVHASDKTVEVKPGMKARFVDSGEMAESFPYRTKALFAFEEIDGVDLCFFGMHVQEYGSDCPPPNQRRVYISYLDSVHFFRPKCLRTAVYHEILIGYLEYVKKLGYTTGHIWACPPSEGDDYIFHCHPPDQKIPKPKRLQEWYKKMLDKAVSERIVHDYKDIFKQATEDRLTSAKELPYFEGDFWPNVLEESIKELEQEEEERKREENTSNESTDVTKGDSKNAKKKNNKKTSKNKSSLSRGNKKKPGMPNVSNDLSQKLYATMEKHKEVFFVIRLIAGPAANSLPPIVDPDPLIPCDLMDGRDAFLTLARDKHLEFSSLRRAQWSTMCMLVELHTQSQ

HAT domain of human p300 = target: T3, HAT domain of human p300 (Homo sapiens, UniProt Q09472); test: Inhibition of p300-HAT; type: biochemical; settings: tested up to 10 μM
T3 sequence (Q09472 1195-1673): T1 sequence (Q09472 1195-1673)

p300/CBP HAT = settings: cited from earlier work

Myst3, sequence (Q92794 whole entry): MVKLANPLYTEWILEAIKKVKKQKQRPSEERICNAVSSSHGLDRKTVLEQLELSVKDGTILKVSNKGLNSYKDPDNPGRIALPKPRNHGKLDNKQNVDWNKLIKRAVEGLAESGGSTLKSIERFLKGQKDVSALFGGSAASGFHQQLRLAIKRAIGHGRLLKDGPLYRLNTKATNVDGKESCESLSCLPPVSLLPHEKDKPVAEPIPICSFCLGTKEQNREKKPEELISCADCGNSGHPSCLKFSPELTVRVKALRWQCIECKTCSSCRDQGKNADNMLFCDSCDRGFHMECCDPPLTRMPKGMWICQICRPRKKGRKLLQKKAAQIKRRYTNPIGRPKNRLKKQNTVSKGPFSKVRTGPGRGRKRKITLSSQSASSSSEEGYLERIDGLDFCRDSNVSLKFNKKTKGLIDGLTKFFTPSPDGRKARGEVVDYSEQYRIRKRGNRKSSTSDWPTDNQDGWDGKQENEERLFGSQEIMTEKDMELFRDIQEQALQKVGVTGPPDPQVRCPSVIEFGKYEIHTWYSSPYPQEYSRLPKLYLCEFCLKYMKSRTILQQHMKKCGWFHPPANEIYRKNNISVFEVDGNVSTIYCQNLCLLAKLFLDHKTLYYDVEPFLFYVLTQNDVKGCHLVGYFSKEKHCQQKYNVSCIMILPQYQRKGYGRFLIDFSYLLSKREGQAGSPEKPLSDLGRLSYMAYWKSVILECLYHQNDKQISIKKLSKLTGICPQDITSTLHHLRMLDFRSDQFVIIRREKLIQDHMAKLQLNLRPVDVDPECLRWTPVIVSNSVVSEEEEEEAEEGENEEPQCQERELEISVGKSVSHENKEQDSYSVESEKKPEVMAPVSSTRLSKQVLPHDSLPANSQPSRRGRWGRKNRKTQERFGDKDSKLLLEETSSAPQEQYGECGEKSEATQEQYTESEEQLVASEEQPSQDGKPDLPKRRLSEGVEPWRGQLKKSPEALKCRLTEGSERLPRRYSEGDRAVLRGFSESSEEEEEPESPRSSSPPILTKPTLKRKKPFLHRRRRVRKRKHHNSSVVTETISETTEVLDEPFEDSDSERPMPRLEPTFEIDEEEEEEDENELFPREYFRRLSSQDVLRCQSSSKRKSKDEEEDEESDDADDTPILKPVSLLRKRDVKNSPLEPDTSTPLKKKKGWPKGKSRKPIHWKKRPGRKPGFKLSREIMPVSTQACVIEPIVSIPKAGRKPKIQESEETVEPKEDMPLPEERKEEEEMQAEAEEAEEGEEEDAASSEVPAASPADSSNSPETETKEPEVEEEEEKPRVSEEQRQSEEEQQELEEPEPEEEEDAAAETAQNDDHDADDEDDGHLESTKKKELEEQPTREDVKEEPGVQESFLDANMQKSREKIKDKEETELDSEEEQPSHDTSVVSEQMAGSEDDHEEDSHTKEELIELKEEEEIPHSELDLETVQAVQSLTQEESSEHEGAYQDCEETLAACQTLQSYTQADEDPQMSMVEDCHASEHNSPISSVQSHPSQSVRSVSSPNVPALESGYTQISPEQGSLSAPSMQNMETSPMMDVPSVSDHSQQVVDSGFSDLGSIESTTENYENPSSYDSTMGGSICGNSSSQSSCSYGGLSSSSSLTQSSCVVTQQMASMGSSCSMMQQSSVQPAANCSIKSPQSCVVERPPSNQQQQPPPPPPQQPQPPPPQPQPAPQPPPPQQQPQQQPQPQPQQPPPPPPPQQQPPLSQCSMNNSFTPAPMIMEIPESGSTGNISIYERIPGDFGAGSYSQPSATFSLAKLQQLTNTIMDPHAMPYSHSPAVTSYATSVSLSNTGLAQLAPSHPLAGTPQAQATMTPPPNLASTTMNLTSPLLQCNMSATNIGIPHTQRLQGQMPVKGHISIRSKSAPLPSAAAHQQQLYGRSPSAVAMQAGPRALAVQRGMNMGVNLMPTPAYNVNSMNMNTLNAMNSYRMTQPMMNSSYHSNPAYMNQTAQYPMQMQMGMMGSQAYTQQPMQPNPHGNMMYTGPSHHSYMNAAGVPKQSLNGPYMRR
PCAF, sequence (Q92831 whole entry): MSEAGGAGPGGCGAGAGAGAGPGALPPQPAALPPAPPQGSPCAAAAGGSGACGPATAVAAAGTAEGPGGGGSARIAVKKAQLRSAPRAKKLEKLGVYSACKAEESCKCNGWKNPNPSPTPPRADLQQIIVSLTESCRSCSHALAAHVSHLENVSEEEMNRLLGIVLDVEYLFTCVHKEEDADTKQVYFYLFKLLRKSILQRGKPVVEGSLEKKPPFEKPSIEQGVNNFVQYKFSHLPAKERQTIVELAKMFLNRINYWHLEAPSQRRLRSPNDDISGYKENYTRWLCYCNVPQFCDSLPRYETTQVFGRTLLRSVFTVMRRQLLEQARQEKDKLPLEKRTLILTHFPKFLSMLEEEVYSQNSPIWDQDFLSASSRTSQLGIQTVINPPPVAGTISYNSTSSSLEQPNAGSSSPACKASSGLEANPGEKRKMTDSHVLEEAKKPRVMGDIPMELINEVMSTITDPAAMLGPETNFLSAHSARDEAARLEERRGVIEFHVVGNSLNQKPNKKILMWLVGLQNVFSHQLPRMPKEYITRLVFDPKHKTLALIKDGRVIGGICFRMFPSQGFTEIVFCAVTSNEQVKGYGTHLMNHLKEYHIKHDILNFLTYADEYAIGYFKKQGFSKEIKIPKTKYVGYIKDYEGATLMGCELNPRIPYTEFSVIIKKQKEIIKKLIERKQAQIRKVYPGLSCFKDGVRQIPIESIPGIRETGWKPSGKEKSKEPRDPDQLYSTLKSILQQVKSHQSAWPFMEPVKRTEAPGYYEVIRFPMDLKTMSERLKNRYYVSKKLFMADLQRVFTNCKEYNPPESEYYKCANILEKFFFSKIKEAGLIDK

CC(C)(C)c1ccc(-c2cc(CNCC3CCNCC3)sc2-c2ccc(C(C)(C)C)cc2)cc1 [Compound 12, 1-(4,5-bis(4-(tert-Butyl)phenyl)thiophen-2-yl)-N-(piperidin-4-ylmethyl)methanamine hydrochloride]
inhibition of PCAF activity at 50 μM (PCAF): did not significantly inhibit
inhibition of Myst3 activity at 50 μM (Myst3): did not significantly inhibit
cellular acetylation of histone H3K9, H3K18 and H3K27 (Kasumi-1 leukemia cells): significantly inhibit
mode of inhibition against the cofactor Ac-CoA (p300 HAT; Ac-CoA 0.5 - 8 μM (0.07-[…] Km)): non-competitive
mode of inhibition against the substrate histone (p300 HAT; histone peptide 2 - 100 μM): competitive
EC50 (MCF-7): ~3 µM
NES, gene set upregulated by estradiol [1]: −9.19
NES, genes suppressed by estradiol [1]: 7.41
normalized enrichment score (NES), genes suppressed by p300 knockdown (GSE31873) [1]: −3.32
inhibition of LSD1 activity at 50 μM (LSD1): did not significantly inhibit

CC(C)(C)c1ccc(-c2cc(C(=O)NCC3CCNCC3)sc2-c2ccc(C(C)(C)C)cc2)cc1 [Compound 1, 4,5-bis(4-(tert-Butyl)phenyl)-N-(piperidin-4-ylmethyl)thiophene-2-carboxamide hydrochloride]
inhibition of LSD1 activity at 50 μM (LSD1): did not significantly inhibit

NCc1ccc(-c2cc(CNCC3CCNCC3)sc2-c2ccc(CN)cc2)cc1 [Compound 28, ((5-(((Piperidin-4-ylmethyl)amino)methyl)thiophene-2,3-diyl)bis(4,1-phenylene))dimethanamine hydrochloride]
effect on binding between p300 HAT and histone H4 (in words) (p300 HAT and histone H4): not interfered
cellular acetylation of histone H3K9, H3K18 and H3K27 (Kasumi-1 leukemia cells): no significant activity
inhibitory activity against p300 HAT (in words) (HAT domain of human p300): inactive

CNC(=O)Nc1ccc2c(c1)CC[C@@]21OC(=O)N(CC(=O)N(Cc2ccc(F)cc2)[C@@H](C)C(F)(F)F)C1=O [Compound A-485, reference compound]
effect on binding between p300 HAT and histone H4 (in words) (p300 HAT and histone H4): did not affect the binding
mode of inhibition (p300/CBP HAT): competitive against the enzyme cofactor acetyl coenzyme A (Ac-CoA)
